ATG4B inh: ATG4B (human) cysteine protease inhibition. Q9Y4P1. ATG4B cleavage of LC3-PLA2, NBD-HPC fluorescence, 1 h. inhibition, % at 8.33 µM. 0.51% of 340,000 active; in the data active = inhibition above about 40%
MBD2 DNA inh: MBD2-methylated oligo binding inhibition; Q9UBB5; inhibition, % at 4.4 µM; TR-FRET, MBD2 binding to methylated oligonucleotide; 0.31% of 370,000 active; AID 686964; in the data active = inhibition above about 13%
CSN deneddyl inh: inhibitors of human CSN-mediated cullin deneddylation | Q92905 | Purified CSN, SCF-Nedd8-OG deneddylation, fluorescence polarization | inhibition, % at 12.5 µM | 0.38% of 360,000 active | AID 651999;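 active = pattern-corrected inhibition above about 35%, with an unprinted fluorescence ratio check between 0.5 and 1.5, limit read from the data, passing the limit was not always enough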;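 note: 0% = enzyme with substrate and 100% = substrate without enzyme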
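Test system: purified human Csn5 enzyme expressed in HEK293T cells. Amount: 0.24 nM enzyme. Reagent: SCFSkp2-Nedd8OG substrate at 10 nM final. Schedule: 90 min incubation of compound, enzyme and substrate at room temperature. Detection: fluorescence polarization. Read-out: % inhibition of substrate cleavage by Csn5.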
LEDGF integ inh: blocks HIV-1 LEDGF/p75-dependent DNA integration; TR-FRET IN-LEDGF/p75 DNA integration, Eu/Cy5; inhibition, % at 3.7 µM; 0.64% of 370,000 active; AID 743269;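 active = inhibition above the screen-wide mean plus 3 SD, cut at about 13% in these data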;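 note: signal is the Cy5 over europium emission ratio at 671 and 618 nm; 0% = plate median of compound wells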
UHRF1 binding: human UHRF1 methylated DNA binding inhibitors; Q96T88; UHRF1 binding to methylated oligo, TR-FRET; inhibition, % at 4.4 µM; 0.75% of 370,000 active; AID 687016;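 note: UHRF1 SRA domain binding a hemimethylated CpG hairpin DNA probe; 0% = median of test compound wells and 100% = reference inhibitor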
Target sequence (Q96T88 whole entry, looked up, the tested form may be a part): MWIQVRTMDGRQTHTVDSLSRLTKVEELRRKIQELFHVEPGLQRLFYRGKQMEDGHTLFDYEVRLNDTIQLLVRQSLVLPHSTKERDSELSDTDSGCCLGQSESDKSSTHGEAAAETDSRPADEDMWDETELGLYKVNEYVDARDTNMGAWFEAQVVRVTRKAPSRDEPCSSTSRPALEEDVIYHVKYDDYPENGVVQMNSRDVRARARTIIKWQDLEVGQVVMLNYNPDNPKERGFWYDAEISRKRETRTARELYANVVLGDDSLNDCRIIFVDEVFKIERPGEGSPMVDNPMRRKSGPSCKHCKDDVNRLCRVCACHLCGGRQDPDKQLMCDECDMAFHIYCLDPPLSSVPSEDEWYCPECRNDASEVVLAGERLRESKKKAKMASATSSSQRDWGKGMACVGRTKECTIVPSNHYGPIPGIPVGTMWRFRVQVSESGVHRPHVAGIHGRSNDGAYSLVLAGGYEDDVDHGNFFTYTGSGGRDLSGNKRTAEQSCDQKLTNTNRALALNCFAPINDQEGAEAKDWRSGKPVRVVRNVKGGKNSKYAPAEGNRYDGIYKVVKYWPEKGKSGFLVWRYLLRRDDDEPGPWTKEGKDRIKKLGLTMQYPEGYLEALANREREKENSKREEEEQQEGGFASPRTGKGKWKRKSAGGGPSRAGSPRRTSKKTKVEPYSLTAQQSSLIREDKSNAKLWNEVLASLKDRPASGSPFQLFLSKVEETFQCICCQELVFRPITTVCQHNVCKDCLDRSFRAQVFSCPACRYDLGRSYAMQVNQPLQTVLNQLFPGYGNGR
rCAG binder: molecules binding r(CAG) RNA repeats. r(CAG) RNA repeat, TO-PRO-1 dye displacement fluorescence. inhibition, % at 3 µM. 1.3% of 370,000 active. AID 651821;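 active = inhibition above the plate cutoff, the mean of all test compounds on that plate plus 3 SD, cut at about 35% in these data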;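 note: 0% = DMSO alone and 100% = 100 µM mitoxantrone as full dye displacement; higher means more dye released from RNA so lower well fluorescence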
UHRF1 DNA bind: counter-screen for MBD2 inhibitors: human UHRF1 methylated DNA binding inhibitors; inhibition, % at 4.4 µM; UHRF1 binding to methylated oligonucleotide, TR-FRET; 25% of 1,000 active; shares compounds with MBD2 DNA inh;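 note: UHRF1 SRA domain binding a labeled hemimethylated CpG hairpin DNA; 0% = vehicle only and 100% = reference inhibitor with vehicle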
MBD2 confirm: MBD2-DBD methyl-DNA binding inhibition, TR-FRET confirmation; shares compounds with MBD2 DNA inh; TR-FRET MBD2-DBD binding to methylated oligonucleotide; inhibition, % at 4.4 µM; 26% of 1,000 active; in the data active = inhibition above about 14%
* hit, by the source's call. Most compounds without a hit are left out; they make up all but 3.1% or so of the library. Cut-off read from the data, not from the text of the source, unless noted: active = inhibition above about 21%; inactive = the rest.

For Cc1cc(C(=O)Nc2cccnc2)on1 the results were ATG4B inh -3, MBD2 DNA inh 1, CSN deneddyl inh 1, LEDGF integ inh 0, UHRF1 binding 0 and rCAG binder 1.
For O=C(/C=C/c1cccc(Cl)c1)NNC(=O)c1ccncc1 the results were ATG4B inh -3, MBD2 DNA inh 14*, CSN deneddyl inh -4, LEDGF integ inh 0, UHRF1 binding 1, rCAG binder 2, UHRF1 DNA bind 3 and MBD2 confirm 1.
O=C(NNC(=O)c1ccccc1F)c1cccc(-n2cccc2)c1 was read as ATG4B inh -5, MBD2 DNA inh 24*, CSN deneddyl inh 29, LEDGF integ inh 7, UHRF1 binding 46*, rCAG binder 18, UHRF1 DNA bind 46* and MBD2 confirm 34*.
Screening CCc1c(C)nc(SCC(=O)Nc2c(C)n(C)n(-c3ccccc3)c2=O)[nH]c1=O returned ATG4B inh 19, MBD2 DNA inh 20*, CSN deneddyl inh -1, LEDGF integ inh 2, UHRF1 binding 1, rCAG binder 1, UHRF1 DNA bind 7 and MBD2 confirm 1.
`CC(C)(C)c1nc(SCC(=O)N2CCCC2)c2ccccc2n1` gave ATG4B inh -1, MBD2 DNA inh -1, CSN deneddyl inh 5, LEDGF integ inh 4, UHRF1 binding 1 and rCAG binder -4.
`CCOC(=O)Nc1nc(-c2ccc(Cl)cc2Cl)cs1` gave ATG4B inh 20, MBD2 DNA inh 13*, CSN deneddyl inh 3, LEDGF integ inh 6, UHRF1 binding 20, rCAG binder 4, UHRF1 DNA bind 26* and MBD2 confirm 8.
Screening CCCCN=C(N)NC(=O)OCc1ccccc1 returned MBD2 DNA inh 1, LEDGF integ inh -1, UHRF1 binding 0 and rCAG binder -2.
COC(=O)[C@]1(CNS(=O)(=O)C2CC2)CC(=O)N(C)[C@@H]1c1ccccc1 was read as MBD2 DNA inh -3, LEDGF integ inh 2, UHRF1 binding 6 and rCAG binder -1.
OCCCNCc1cccc2ccccc12 was read as ATG4B inh -8, MBD2 DNA inh 15*, CSN deneddyl inh 2, LEDGF integ inh 3, UHRF1 binding 18, rCAG binder -3, UHRF1 DNA bind 5 and MBD2 confirm 19*.
N#CCC[C@H]1CC[C@]2(CCCN(S(=O)(=O)c3ccccc3)C2)O1 was read as MBD2 DNA inh 9, LEDGF integ inh -2, UHRF1 binding 3 and rCAG binder 3.
`O=C(c1ccccc1F)c1cc2c(cc1[N+](=O)[O-])OCCO2` gave ATG4B inh -1, MBD2 DNA inh 15*, CSN deneddyl inh 5, LEDGF integ inh 1, UHRF1 binding 18, rCAG binder -6, UHRF1 DNA bind 7 and MBD2 confirm 1.
`COc1ccc(Cc2nnc(NC(=O)CS(=O)(=O)c3ccc(C)cc3)s2)cc1OC` gave ATG4B inh 3, MBD2 DNA inh 22*, CSN deneddyl inh 4, LEDGF integ inh 0, UHRF1 binding -2, rCAG binder 12, UHRF1 DNA bind 8 and MBD2 confirm 1.
O=C(Cn1cnc2scc(-c3cccc([N+](=O)[O-])c3)c2c1=O)NCc1ccco1 was read as ATG4B inh 2, MBD2 DNA inh 24*, CSN deneddyl inh 27, LEDGF integ inh 10, UHRF1 binding 12, rCAG binder 28, UHRF1 DNA bind 23* and MBD2 confirm 17*.
`O=C1C(Cl)=C(NCCCO)C(=O)c2ccccc21` gave ATG4B inh 1, MBD2 DNA inh -17, CSN deneddyl inh 1, LEDGF integ inh 4, UHRF1 binding -19 and rCAG binder -1.
For COc1cc2c(cc1NC(=O)COC(=O)Cn1cnc3ccccc31)oc1ccccc12 the results were ATG4B inh -12, MBD2 DNA inh 19*, CSN deneddyl inh 2, LEDGF integ inh -2, UHRF1 binding -4, rCAG binder 13, UHRF1 DNA bind 3 and MBD2 confirm 3.
Screening O=C(NCc1ccccc1)c1ccc2c(=O)n(CC3CCCO3)c(=S)[nH]c2c1 (stereo unspecified) returned ATG4B inh -10, MBD2 DNA inh 5, CSN deneddyl inh 0, LEDGF integ inh 4, UHRF1 binding 4 and rCAG binder -2.
For C/C(=N\Nc1cccc(C(=O)O)c1)c1cc2ccccc2o1 the results were ATG4B inh 2, MBD2 DNA inh 7, CSN deneddyl inh 0, LEDGF integ inh 3, UHRF1 binding 3 and rCAG binder 20.
CCCn1nnc(NC(=O)COc2ccc(Cl)cc2)n1 was read as ATG4B inh -3, MBD2 DNA inh 14*, CSN deneddyl inh 2, LEDGF integ inh 1, UHRF1 binding 23*, rCAG binder -5, UHRF1 DNA bind 6 and MBD2 confirm 2.
Cc1ccc(CNC(=O)OC(C)(C)C)c(/C=C/S(=O)(=O)NCc2ccc(F)cc2)c1 was read as MBD2 DNA inh 2, LEDGF integ inh 7, UHRF1 binding -1 and rCAG binder -2.
`CC(=O)N1CCN(c2ccc(NC(=O)c3ccccc3Cl)cc2)CC1` gave ATG4B inh 3, MBD2 DNA inh 5, CSN deneddyl inh -2, LEDGF integ inh -7, UHRF1 binding 3 and rCAG binder 7.
CN1[C@H](Cc2ccccc2)COc2cccc(F)c2S1(=O)=O was read as MBD2 DNA inh 3, LEDGF integ inh 2, UHRF1 binding -2 and rCAG binder 1.
`CC(C)CCn1cnc2c1c(=O)[nH]c(=O)n2Cc1ccccc1` gave ATG4B inh 1, MBD2 DNA inh 90*, CSN deneddyl inh -3, LEDGF integ inh 1, UHRF1 binding -2, rCAG binder -5, UHRF1 DNA bind 5 and MBD2 confirm 2.
CN(C)C(=O)c1cccc(-c2cnc3c(NC=O)cc(-c4ccccc4N(C)C)cn23)c1 was read as MBD2 DNA inh 36*, CSN deneddyl inh -72, LEDGF integ inh 5, UHRF1 binding -6, rCAG binder -75, UHRF1 DNA bind -10 and MBD2 confirm 30*.

Screening results deposited in PubChem by several laboratories.
